We go through 9 molecules from ChEMBL document CHEMBL1268887, “2-Hexadecynoic acid inhibits plasmodial FAS-II enzymes and arrests erythrocytic and liver stage Plasmodium infections” (Bioorg Med Chem, 2010).

Each structure is given as a SMILES string. pIC50: −log10 of the molar value. In brackets after ≈: the same amount, converted by molar mass.

Test [1] has as its target T1, 3-oxoacyl-acyl-carrier protein reductase (Plasmodium falciparum, UniProt Q965D6).
T1 sequence (Q965D6 whole entry): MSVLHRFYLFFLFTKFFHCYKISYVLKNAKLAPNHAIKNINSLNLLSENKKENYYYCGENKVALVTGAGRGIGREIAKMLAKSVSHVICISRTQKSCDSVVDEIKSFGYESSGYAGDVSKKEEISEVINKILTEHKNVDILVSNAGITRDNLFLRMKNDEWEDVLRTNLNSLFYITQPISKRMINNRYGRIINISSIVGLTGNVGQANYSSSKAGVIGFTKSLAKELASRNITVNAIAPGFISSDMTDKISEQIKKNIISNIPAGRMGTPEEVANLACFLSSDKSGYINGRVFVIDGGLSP
The test can be described thus: Inhibition of Plasmodium falciparum FabG by spectrophotometric analysis. The procedure, abridged:
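Recombinant PfFabG assayed in 20 mM HEPES pH 7.4, 150 mM NaCl, with NADPH cofactor and acetoacetyl-CoA substrate; DMSO at most 1% final. IC50 came from plotted dose-response curves.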

The test system of test [2] is Plasmodium falciparum. The test can be described thus: Selectivity ratio of IC50 for Plasmodium falciparum FabG to IC50 for Plasmodium falciparum FabI.
The subject of the next test is L6. The test can be described thus: Cytotoxicity against rat L6 cells after 72 hrs by microplate fluorometric analysis. Type of test: cell-based. Conditions: L6, 72 h.
The next test deals with T2, Fatty acid synthase (Plasmodium falciparum, UniProt Q965D7).
T2 sequence (Q965D7 whole entry): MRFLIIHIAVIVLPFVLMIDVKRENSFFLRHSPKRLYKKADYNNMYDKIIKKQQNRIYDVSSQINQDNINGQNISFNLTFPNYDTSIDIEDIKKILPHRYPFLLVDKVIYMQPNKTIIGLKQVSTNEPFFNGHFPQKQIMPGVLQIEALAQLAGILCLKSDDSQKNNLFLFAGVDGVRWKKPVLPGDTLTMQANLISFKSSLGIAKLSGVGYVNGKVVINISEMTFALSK
The test can be described thus: Inhibition of Plasmodium falciparum FabZ by spectrophotometric analysis. The procedure, abridged:
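Recombinant PfFabZ (0.5 μg) with 25 μM crotonoyl-CoA in 20 mM HEPES pH 7.4, 150 mM NaCl; DMSO at most 1% final. Read at 263 nm for 2 min, with epigallocatechin gallate as reference. IC50 came from plotted dose-response curves.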

The next test concerns Leishmania donovani. The test can be described thus: Leishmanicidal activity against axenic amastigotes of Leishmania donovani MHOM/ET/67/L82 after 72 hrs. The class given is functional, organism-based. Conditions: MHOM/ET/67/L82, 72 h.
The subject of test [3] is Plasmodium falciparum. The test can be described thus: Antimalarial activity against erythrocytic stages of chloroquine and pyrimethamine-resistant Plasmodium falciparum K1 assessed as [3H]hypoxanthine incorporation after 48 hrs by liquid scintillation counting. The class given is functional, organism-based. The gist of the method: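 K1 parasites in RPMI 1640 with 5% Albumax, no hypoxanthine, given serial dilutions; 48 h at 37 °C under reduced oxygen, then 0.5 μCi [3H]-hypoxanthine added for a further 24 h. Harvested on glass-fibre filters and counted. Counts per well expressed as percentage of untreated controls; IC50 read from plotted dose-response curves. Chloroquine as standard.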

In test [4] the test system is Plasmodium yoelii. The test can be described thus: Antimalarial activity against liver stages of Plasmodium yoelii expressing GFP infected in human HepG2:CD81 cells after 43 hrs by flow cytometry. Type of test: functional, organism-based. The procedure, abridged:
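HepG2:CD81 cells seeded on attachment matrix in DMEM/F12 with FBS, infected next day with 50,000 PyGFP sporozoites dissected from mosquitoes 14 days post blood meal. Compound added 2 h later from 10 mM DMSO stocks, tested at 10 to 100 μM, medium changed at 24 h, grown a further 43 h at 37 °C. GFP-positive cells counted by flow cytometry with 7-AAD; atovaquone as positive control.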

In test [5] the test system is Plasmodium falciparum. The test can be described thus: Selectivity ratio of IC50 for Plasmodium falciparum FabG to IC50 for Plasmodium falciparum FabZ.
For test [6], the system named is Plasmodium yoelii. The test can be described thus: Antimalarial activity against liver stages of Plasmodium yoelii expressing GFP infected in human HepG2:CD81 cells after 43 hrs by immunofluorescence analysis. Type of test: functional, organism-based. The procedure, abridged:
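P. yoelii sporozoite-infected subconfluent HepG2:CD81 cells were kept at 37 °C in 5% CO2 and exposed to compound at up to 25 μg/ml in complete medium. After 43 h they were formalin-fixed and stained with anti-Plasmodium HSP70 mouse mAb plus rabbit anti-UIS4 or anti-FabI. About 20–25 parasites per treatment were sized at 20X against DMSO controls. The normalized reduction was used for IC50 estimation.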

The test system of test [7] is Trypanosoma brucei rhodesiense. The test can be described thus: Trypanocidal activity against bloodstream form of Trypanosoma brucei rhodesiense STIB 900 after 72 hrs. Type of test: functional, organism-based. Conditions: STIB 900, 72 h.
Test [8] has as its target T3, Enoyl-acyl-carrier protein reductase (Plasmodium falciparum, UniProt Q965D5).
T3 sequence (Q965D5 whole entry): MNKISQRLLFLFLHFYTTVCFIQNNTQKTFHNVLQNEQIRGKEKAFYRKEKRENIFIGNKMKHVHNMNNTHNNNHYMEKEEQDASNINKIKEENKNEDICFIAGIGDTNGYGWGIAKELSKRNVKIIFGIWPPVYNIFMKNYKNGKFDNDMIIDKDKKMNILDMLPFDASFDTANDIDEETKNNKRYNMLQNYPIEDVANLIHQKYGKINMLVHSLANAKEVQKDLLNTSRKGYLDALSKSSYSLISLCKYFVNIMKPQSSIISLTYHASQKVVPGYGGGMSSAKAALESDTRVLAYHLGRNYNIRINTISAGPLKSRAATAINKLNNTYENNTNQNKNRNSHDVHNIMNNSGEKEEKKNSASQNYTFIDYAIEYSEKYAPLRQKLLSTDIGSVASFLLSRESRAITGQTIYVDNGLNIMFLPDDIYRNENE
The test can be described thus: Inhibition of Plasmodium falciparum FabI by spectrophotometric analysis.

Another test has as its system Trypanosoma cruzi. The test can be described thus: Trypanocidal activity against intracellular amastigotes of Trypanosoma cruzi Tulahuen C2C4 expressing LacZ gene infected in rat L6 cells after 96 hrs. Type of test: functional, organism-based. Conditions: Tulahuen C2C4, L6, 96 h.

As to `CCCCCCCCCCC#CCCCC(=O)O`, the pIC50 (commonly −log10 of the IC50, conventionally taken in molar units) in test [1] was less than 3.40; against Fatty acid synthase, 4.26; in [8], 4.91. Moreover, the results for the Ratio IC50 in the test with Plasmodium falciparum [2] and in the test on Plasmodium falciparum [5] were 10 and 50, respectively. The half-maximal inhibitory concentration (IC50) (as a rule, the concentration needed to halve the response being measured) with L6 is more than 90 µg/mL; in the test on Leishmania donovani it was 13.4 µg/mL (≈ 53.1 µM); in the test with Plasmodium falciparum [3], 6.6 µg/mL (≈ 26.1 µM); in the test with Plasmodium yoelii [4] it was more than 25 µg/mL; with Plasmodium yoelii [6] it was more than 25 µg/mL; in test [7], 25.5 µg/mL (≈ 101 µM). For the same molecule, the 50% inhibitory concentration (IC50) with Trypanosoma cruzi is more than 30 µg/mL.

As to `CCCCCCCCCC#CCCCCC(=O)O`, the results for the pIC50 (in [1]; against Fatty acid synthase; in test [8]) were less than 3.40, 4.32 and 4.85, respectively. Further, the Ratio IC50 in the test with Plasmodium falciparum [2] turned out to be 10; in the test with Plasmodium falciparum [5], 50. The IC50 is 30.3 µg/mL (≈ 120 µM) with L6; 9.8 µg/mL (≈ 38.8 µM) with Leishmania donovani; 22.5 µg/mL (≈ 89.1 µM) in the test with Plasmodium falciparum [3]; more than 25 µg/mL in the test on Plasmodium yoelii [4]; more than 25 µg/mL with Plasmodium yoelii [6]; 31.7 µg/mL (≈ 126 µM) in test [7]. In addition, the IC50 in the test with Trypanosoma cruzi is more than 30 µg/mL.

`O=C1C(O)=C([C@H]2CC[C@H](c3ccc(Cl)cc3)CC2)C(=O)c2ccccc21` [ATOVAQUONE]: the IC50 in the test on Plasmodium yoelii [4] was 0.0025 µg/mL (≈ 0.00681 µM); in the test on Plasmodium yoelii [6], 0.00037 µg/mL (≈ 0.00101 µM).

`CCCCCCCCCCCCCCCCOP(=O)([O-])OCC[N+](C)(C)C` [MILTEFOSINE] registered an IC50 in the test with Leishmania donovani of 0.26 µg/mL (≈ 0.638 µM).

For the molecule `CCCCCCCCCCCCCCCC(=O)O` [PALMITIC ACID], the pIC50 (in test [1]; against Fatty acid synthase; in test [8]) was less than 3.41 throughout. The IC50 with L6 is 52.7 µg/mL (≈ 206 µM); in the test on Leishmania donovani it was 14.5 µg/mL (≈ 56.5 µM); with Plasmodium falciparum [3], 3.8 µg/mL (≈ 14.8 µM); with Plasmodium yoelii [4], more than 25 µg/mL; with Plasmodium yoelii [6], more than 25 µg/mL; in [7], 30.4 µg/mL (≈ 119 µM). This molecule displayed an IC50 in the test on Trypanosoma cruzi of more than 30 µg/mL.

On Fatty acid synthase, `O=C(O[C@@H]1Cc2c(O)cc(O)cc2O[C@@H]1c1cc(O)c(O)c(O)c1)c1cc(O)c(O)c(O)c1` [EPIGALOCATECHIN GALLATE] gave a pIC50 of 7.18.

Consider `CCCCCCC#CCCCCCCCC(=O)O`, for which the pIC50 in [1] was less than 3.40; on Fatty acid synthase it was 4.31; in [8], 4.95. For the same molecule, the values for the Ratio IC50 in the test with Plasmodium falciparum [2] and in the test with Plasmodium falciparum [5] were 10 and 50, respectively. Also, the IC50 in the test with L6 was 80.8 µg/mL (≈ 320 µM); in the test with Leishmania donovani, 4.1 µg/mL (≈ 16.2 µM); in the test on Plasmodium yoelii [4] it was more than 25 µg/mL; in the test on Plasmodium yoelii [6], more than 25 µg/mL; in [7] it was 3.7 µg/mL (≈ 14.7 µM); in the test on Trypanosoma cruzi it was more than 30 µg/mL.

For `COc1cc([C@@H]2c3cc4c(cc3[C@H](O)[C@H]3COC(=O)[C@H]23)OCO4)cc(OC)c1OC` [PODOFILOX], the IC50 in the test with L6 came out at 0.004 µg/mL (≈ 0.00965 µM).

In the test on Trypanosoma cruzi, `O=C(Cn1ccnc1[N+](=O)[O-])NCc1ccccc1` [BENZNIDAZOLE] displayed an IC50 of 0.489 µg/mL (≈ 1.88 µM).
